Assay results published in ChEMBL document CHEMBL2046430, “Synthesis, biological evaluation and molecular docking studies of 3-(1,3-diphenyl-1H-pyrazol-4-yl)-N-phenylacrylamide derivatives as inhibitors of HDAC activity” (Bioorg Med Chem, 2012).
pIC50: −log10 of the molar value. Calls of active or inactive are those of the source. No cut-off for these calls is given here.

Assays:
HCT-116 = experiment: Antiproliferative activity against human HCT116 cells after 48 hrs by MTT assay; format: functional, cell-based; conditions: HCT-116, 48 h
In short: (§1)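 Cells grown to log phase in RPMI 1640 + 10% FBS, seeded at 2 × 10^4 cells/mL (100 µL/well) and preincubated 24 h at 37 °C, 5% CO2. Compounds added at preset concentrations; MS275 as positive reference. After 48 h exposure, MTT (2.5 mg/mL in PBS) for 4 h, then SDS–isobutanol–HCl solubilization overnight at 37 °C; OD 570 nm. Triplicate wells per concentration, assays repeated ≥3 times; IC50 reported.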

A549 = experiment: Antiproliferative activity against human A549 cells after 48 hrs by MTT assay; format: functional, cell-based; conditions: A549, 48 h; in short: as §1
Histone deacetylase 2 = Histone deacetylase 2 (Homo sapiens, UniProt Q92769); experiment: Inhibition of HDAC2 in human HeLa cell lysate using KI-104 as substrate after 40 mins by fluorescence analysis; format: cell-free
Histone deacetylase 1 = Histone deacetylase 1 (Homo sapiens, UniProt Q13547); experiment: Inhibition of HDAC1 in human HeLa cell lysate using KI-104 as substrate after 40 mins by fluorescence analysis; format: cell-free
[1] = target: Histone deacetylase (Homo sapiens) (UniProt Q13547+O15379+Q9UBN7+Q92769+Q9UQL6+Q8WUI4+Q9BY41+Q96DB2+P56524+Q9UKV0+Q969S8); conditions: HCT-116, 0.1 to 0.8 uM

Sequence of Histone deacetylase 2 (Q92769 whole entry): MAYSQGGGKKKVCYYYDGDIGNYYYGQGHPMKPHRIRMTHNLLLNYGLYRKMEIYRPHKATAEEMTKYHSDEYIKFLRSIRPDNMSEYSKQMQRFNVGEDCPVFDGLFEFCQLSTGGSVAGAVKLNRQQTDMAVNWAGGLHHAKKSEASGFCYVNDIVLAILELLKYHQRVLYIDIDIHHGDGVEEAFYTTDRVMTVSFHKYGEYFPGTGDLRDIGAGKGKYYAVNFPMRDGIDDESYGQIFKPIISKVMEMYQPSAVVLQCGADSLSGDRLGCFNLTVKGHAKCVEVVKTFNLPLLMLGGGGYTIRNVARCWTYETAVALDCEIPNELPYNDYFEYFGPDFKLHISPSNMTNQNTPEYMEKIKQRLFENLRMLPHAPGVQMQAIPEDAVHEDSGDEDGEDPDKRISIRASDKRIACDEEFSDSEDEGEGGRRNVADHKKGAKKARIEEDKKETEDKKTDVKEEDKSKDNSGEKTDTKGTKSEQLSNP
Sequence of Histone deacetylase 1 (Q13547 whole entry): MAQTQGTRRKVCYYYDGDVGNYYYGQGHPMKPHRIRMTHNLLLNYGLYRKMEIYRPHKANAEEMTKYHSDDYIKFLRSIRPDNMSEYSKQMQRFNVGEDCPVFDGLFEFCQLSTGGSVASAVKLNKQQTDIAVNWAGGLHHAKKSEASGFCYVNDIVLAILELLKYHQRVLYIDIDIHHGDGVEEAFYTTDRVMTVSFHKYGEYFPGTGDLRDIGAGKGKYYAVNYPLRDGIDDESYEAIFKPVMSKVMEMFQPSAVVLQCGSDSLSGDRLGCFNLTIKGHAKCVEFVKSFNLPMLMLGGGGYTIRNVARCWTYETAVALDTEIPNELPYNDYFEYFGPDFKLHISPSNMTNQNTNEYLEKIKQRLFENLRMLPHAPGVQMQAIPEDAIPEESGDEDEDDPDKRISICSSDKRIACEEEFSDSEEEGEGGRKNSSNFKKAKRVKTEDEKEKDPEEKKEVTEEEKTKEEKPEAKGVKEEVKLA

| pIC50 (HCT-116) | pIC50 (A549) | pIC50 (Histone deacetylase 2) | pIC50 (Histone deacetylase 1) | inhibition [1] | Compound |
| --- | --- | --- | --- | --- | --- |
| 5.81 | 5.09 | 5.63 | 5.96 |  | COc1ccc(-c2nn(-c3ccccc3)cc2/C=C\C(=O)Nc2ccc(Cl)cc2)cc1 |
| 5.15 | 4.93 | 5.30 | 5.48 |  | Cc1ccc(-c2nn(-c3ccccc3)cc2/C=C\C(=O)Nc2ccc(Br)cc2)cc1 |
| 5.01 | < 4.70 | 5.19 | 5.39 |  | COc1ccc(NC(=O)/C=C\c2cn(-c3ccccc3)nc2-c2ccc(C)cc2)cc1 |
| 5.01 | < 4.70 | 5.27 | 5.48 |  | COc1ccc(NC(=O)/C=C\c2cn(-c3ccccc3)nc2-c2ccc(Br)cc2)cc1 |
| 5.67 | 5.07 | 5.52 | 5.76 |  | COc1ccc(NC(=O)/C=C\c2cn(-c3ccccc3)nc2-c2ccc(OC)cc2)cc1 |
| 5.82 | 5.13 | 5.66 | 5.98 |  | COc1ccc(-c2nn(-c3ccccc3)cc2/C=C\C(=O)Nc2ccc(Br)cc2)cc1 |

The remaining lines, values behind:

| Compound | pIC50 (HCT-116) | pIC50 (A549) | pIC50 (Histone deacetylase 2) | pIC50 (Histone deacetylase 1) | inhibition [1] |
| --- | --- | --- | --- | --- | --- |
| Cc1ccc(-c2nn(-c3ccccc3)cc2/C=C\C(=O)Nc2ccccc2)cc1 | 4.98 | 4.79 | 5.06 | 5.39 |  |
| O=C(/C=C\c1cn(-c2ccccc2)nc1-c1ccc([N+](=O)[O-])cc1)Nc1ccc(Cl)cc1 | 6.19 | 5.43 | 6.24 | 6.34 |  |
| COc1ccc(NC(=O)/C=C\c2cn(-c3ccccc3)nc2-c2ccc([N+](=O)[O-])cc2)cc1 | 5.97 | 5.29 | 5.94 | 5.99 |  |
| Cc1ccc(-c2nn(-c3ccccc3)cc2/C=C\C(=O)Nc2ccc(Cl)cc2)cc1 | 5.12 | 4.81 | 5.23 | 5.44 |  |
| O=C(/C=C\c1cn(-c2ccccc2)nc1-c1ccc(Br)cc1)Nc1ccc(Br)cc1 | 5.09 | 4.91 | 5.31 | 5.55 |  |
| O=C(/C=C\c1cn(-c2ccccc2)nc1-c1ccc([N+](=O)[O-])cc1)Nc1ccc(Br)cc1 | 6.21 | 5.43 | 6.26 | 6.38 | inactive |
| O=C(/C=C\c1cn(-c2ccccc2)nc1-c1ccc([N+](=O)[O-])cc1)Nc1ccccc1 | 6.07 | 5.29 | 5.94 | 6.04 |  |
| O=C(/C=C\c1cn(-c2ccccc2)nc1-c1ccc(Br)cc1)Nc1ccc(Cl)cc1 | 5.08 | 4.80 | 5.30 | 5.53 |  |
| O=C(/C=C\c1cn(-c2ccccc2)nc1-c1ccc(Br)cc1)Nc1ccccc1 | 4.97 | < 4.70 | 5.19 | 5.46 |  |
| Nc1ccccc1NC(=O)c1ccc(CNC(=O)OCc2cccnc2)cc1 [ENTINOSTAT] | > 7.00 | > 7.00 |  |  |  |
| COc1ccc(-c2nn(-c3ccccc3)cc2/C=C\C(=O)Nc2ccccc2)cc1 | 5.68 | 5.01 | 5.57 | 5.75 |  |
